Test results as given in ChEMBL document CHEMBL3792377, “Synthesis and characterization of a series of chiral alkoxymethyl morpholine analogs as dopamine receptor 4 (D4R) antagonists” (Bioorg Med Chem Lett, 2016).

Key:
[1] = target: T1, D(4) dopamine receptor (Homo sapiens) (UniProt P21917); assay: Displacement of [3H]-Spiperone from human recombinant dopamine D4 receptor expressed in CHOK1 cells at 10 uM relative to control; assay type: cell-based; conditions: CHO-K1
T1 sequence (whole entry): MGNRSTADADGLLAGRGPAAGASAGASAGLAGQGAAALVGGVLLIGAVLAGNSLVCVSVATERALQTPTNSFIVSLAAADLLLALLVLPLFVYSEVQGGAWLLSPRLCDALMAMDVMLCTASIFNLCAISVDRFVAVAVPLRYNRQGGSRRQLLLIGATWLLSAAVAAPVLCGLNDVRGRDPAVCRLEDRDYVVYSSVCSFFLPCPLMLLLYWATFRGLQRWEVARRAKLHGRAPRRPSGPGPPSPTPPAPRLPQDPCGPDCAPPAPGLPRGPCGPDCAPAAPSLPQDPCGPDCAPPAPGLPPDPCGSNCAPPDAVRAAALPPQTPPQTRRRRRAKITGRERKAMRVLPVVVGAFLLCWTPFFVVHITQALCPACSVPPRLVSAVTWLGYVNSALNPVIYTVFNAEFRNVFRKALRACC
Summary of the method: (§1)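 Radioligand binding at human D4 receptor using [3H]-spiperone, run as a contract assay in duplicate. IC50 and Ki were derived from concentration–response data. Single-point values are % inhibition of specific binding at 10 µM test compound.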

D(2) dopamine receptor [2] = target: T2, D(2) dopamine receptor (Homo sapiens, UniProt P14416); assay: Displacement of [3H]-Spiperone from human recombinant dopamine D2L receptor expressed in CHO cells at 10 uM relative to control; assay type: cell-based
T2 sequence (P14416 whole entry): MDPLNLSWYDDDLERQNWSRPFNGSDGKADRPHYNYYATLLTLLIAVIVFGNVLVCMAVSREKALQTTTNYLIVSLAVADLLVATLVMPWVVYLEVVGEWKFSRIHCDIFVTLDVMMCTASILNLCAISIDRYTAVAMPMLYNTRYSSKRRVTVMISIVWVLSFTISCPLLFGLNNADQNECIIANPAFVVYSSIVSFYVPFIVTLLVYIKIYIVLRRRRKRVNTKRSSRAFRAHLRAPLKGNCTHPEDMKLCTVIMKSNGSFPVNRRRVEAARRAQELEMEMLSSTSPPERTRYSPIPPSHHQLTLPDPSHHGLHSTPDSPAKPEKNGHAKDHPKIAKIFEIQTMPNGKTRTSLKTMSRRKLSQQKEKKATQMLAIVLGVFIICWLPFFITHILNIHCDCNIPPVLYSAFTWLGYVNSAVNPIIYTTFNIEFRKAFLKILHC
Summary of the method: (§2)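 Off-target dopamine receptor radioligand binding (D1, D2L, D2S, D3, D5), run as a contract assay. Test compound at a single concentration of 10 µM, reported as % inhibition of specific binding, measured in duplicate.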

Plasma = assay: Fraction unbound in rat plasma by equilibrium dialysis method; assay type: ADME, cell-free
D(4) dopamine receptor = target: T3, D(4) dopamine receptor (Homo sapiens, UniProt P21917); assay: Displacement of [3H]-Spiperone from human recombinant dopamine D4 receptor expressed in CHOK1 cells; assay type: cell-based, CHO-K1; summary of the method: as §1
T3 sequence (P21917 whole entry): T1 sequence (whole entry)

D(2) dopamine receptor [3] = target: T2, D(2) dopamine receptor; assay: Displacement of [3H]-Spiperone from human recombinant dopamine D2S receptor expressed in CHO cells at 10 uM relative to control; assay type: cell-based; summary of the method: as §2
D(1A) dopamine receptor [4] = target: T4, D(1A) dopamine receptor (Homo sapiens, UniProt P21728); assay: Displacement of [3H]-SCH-23390 from human recombinant dopamine D1 receptor expressed in CHO cells at 10 uM relative to control; assay type: cell-based; summary of the method: as §2
T4 sequence (P21728 whole entry): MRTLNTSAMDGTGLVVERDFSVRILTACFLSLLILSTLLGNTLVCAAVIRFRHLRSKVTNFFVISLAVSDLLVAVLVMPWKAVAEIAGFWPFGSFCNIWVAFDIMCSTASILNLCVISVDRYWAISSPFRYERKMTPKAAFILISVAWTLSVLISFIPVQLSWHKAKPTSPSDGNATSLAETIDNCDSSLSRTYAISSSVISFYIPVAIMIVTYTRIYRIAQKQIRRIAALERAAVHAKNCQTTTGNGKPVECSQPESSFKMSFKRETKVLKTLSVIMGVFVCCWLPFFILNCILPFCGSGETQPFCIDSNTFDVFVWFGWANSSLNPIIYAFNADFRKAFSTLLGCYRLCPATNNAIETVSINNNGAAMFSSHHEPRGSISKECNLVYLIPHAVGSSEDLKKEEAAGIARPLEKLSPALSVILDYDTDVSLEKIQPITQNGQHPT

[5] = Fraction unbound in human plasma by equilibrium dialysis method; assay type: ADME, cell-free
D(3) dopamine receptor [6] = target: T5, D(3) dopamine receptor (Homo sapiens, UniProt P35462); assay: Displacement of [3H]-Spiperone from human recombinant dopamine D3 receptor expressed in CHO cells at 10 uM relative to control; assay type: cell-based; summary of the method: as §2
T5 sequence (P35462 whole entry): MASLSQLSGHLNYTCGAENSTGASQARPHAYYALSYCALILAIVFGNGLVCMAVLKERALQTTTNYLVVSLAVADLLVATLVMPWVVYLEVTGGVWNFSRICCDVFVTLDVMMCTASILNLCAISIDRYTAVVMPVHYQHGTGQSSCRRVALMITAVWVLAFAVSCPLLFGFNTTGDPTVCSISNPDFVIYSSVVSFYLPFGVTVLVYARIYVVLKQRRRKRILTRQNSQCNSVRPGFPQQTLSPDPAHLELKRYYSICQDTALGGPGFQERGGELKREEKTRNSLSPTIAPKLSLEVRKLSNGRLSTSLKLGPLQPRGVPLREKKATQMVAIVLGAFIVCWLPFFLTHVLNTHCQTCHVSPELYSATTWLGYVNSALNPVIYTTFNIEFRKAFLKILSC

D(1B) dopamine receptor [7] = target: T6, D(1B) dopamine receptor (Homo sapiens, UniProt P21918); assay: Displacement of [3H]-SCH-23390 from human recombinant dopamine D5 receptor expressed in CHO cells at 10 uM relative to control; assay type: cell-based; summary of the method: as §2
T6 sequence (P21918 whole entry): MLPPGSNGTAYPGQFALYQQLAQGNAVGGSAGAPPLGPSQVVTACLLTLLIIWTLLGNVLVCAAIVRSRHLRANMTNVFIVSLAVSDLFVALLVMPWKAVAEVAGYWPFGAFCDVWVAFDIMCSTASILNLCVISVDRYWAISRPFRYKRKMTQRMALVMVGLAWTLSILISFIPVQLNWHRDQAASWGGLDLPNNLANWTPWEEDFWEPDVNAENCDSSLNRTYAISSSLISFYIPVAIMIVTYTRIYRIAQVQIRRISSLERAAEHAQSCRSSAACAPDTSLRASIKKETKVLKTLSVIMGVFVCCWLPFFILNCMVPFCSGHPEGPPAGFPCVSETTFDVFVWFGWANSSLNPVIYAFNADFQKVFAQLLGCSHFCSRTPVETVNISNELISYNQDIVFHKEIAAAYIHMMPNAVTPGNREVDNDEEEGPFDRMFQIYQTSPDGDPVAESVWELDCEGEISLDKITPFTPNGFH

[8] = Plasma concentration in rat at 0.25 mg/kg, iv administered through cassette dosing at 0.25 hrs; assay type: ADME, organism-based
[9] = Ratio of drug level in brain to plasma in rat at 0.25 mg/kg, iv administered through cassette dosing at 0.25 hrs; assay type: ADME, organism-based
[10] = Drug uptake in rat brain at 0.25 mg/kg, iv administered through cassette dosing at 0.25 hrs; assay type: ADME, organism-based; conditions: read-out: Drug uptake
Homo sapiens [11] = species on record: Homo sapiens; assay: Selectivity ratio of Ki for human recombinant dopamine D5 receptor to Ki for human recombinant dopamine D4 receptor
D(2) dopamine receptor [12] = target: T2, D(2) dopamine receptor; assay: Displacement of [3H]-Spiperone from human recombinant dopamine D2S receptor expressed in CHO cells; assay type: cell-based
[13] = target: Dopamine receptors; D3 & D4 (Homo sapiens) (UniProt P35462+P21917); assay: Selectivity ratio of Ki for human recombinant dopamine D3 receptor to Ki for human recombinant dopamine D4 receptor
Chain of Dopamine receptors; D3 & D4 (Homo sapiens) (P35462 whole entry, looked up, one chain of several): as the sequence (P35462 whole entry) above

Homo sapiens [14] = species on record: Homo sapiens; assay: Selectivity ratio of Ki for human recombinant dopamine D2S receptor to Ki for human recombinant dopamine D4 receptor
D(1A) dopamine receptor [15] = target: T4, D(1A) dopamine receptor; assay: Displacement of [3H]-SCH-23390 from human recombinant dopamine D1 receptor expressed in CHO cells; assay type: cell-based
D(2) dopamine receptor [16] = target: T2, D(2) dopamine receptor; assay: Displacement of [3H]-Spiperone from human recombinant dopamine D2L receptor expressed in CHO cells; assay type: cell-based
Homo sapiens [17] = species on record: Homo sapiens; assay: Selectivity ratio of Ki for human recombinant dopamine D2L receptor to Ki for human recombinant dopamine D4 receptor
Homo sapiens [18] = species on record: Homo sapiens; assay: Selectivity ratio of Ki for human recombinant dopamine D1 receptor to Ki for human recombinant dopamine D4 receptor
D(1B) dopamine receptor [19] = target: T6, D(1B) dopamine receptor; assay: Displacement of [3H]-SCH-23390 from human recombinant dopamine D5 receptor expressed in CHO cells; assay type: cell-based
D(3) dopamine receptor [20] = target: T5, D(3) dopamine receptor; assay: Displacement of [3H]-Spiperone from human recombinant dopamine D3 receptor expressed in CHO cells; assay type: cell-based
D(1A) dopamine receptor [21] = target: T4, D(1A) dopamine receptor; conditions: CHO, 1 uM
Liver microsome [22] = assay: Drug metabolism in human liver microsomes assessed as (S)-2-((6-chloropyridin-2-yloxy)methyl)morpholine formation in presence of NADPH; assay type: ADME
Liver microsome [23] = assay: Metabolic stability in human liver microsomes in absence of NADPH; assay type: ADME
Liver microsome [24] = assay: Drug metabolism in rat liver microsomes assessed as oxidative dealkylated metabolite formation in presence of NADPH; assay type: ADME
D(2) dopamine receptor [25] = target: T2, D(2) dopamine receptor; conditions: CHO, 1 uM
D(1B) dopamine receptor [26] = target: T6, D(1B) dopamine receptor; conditions: CHO, 1 uM
D(3) dopamine receptor [27] = target: T5, D(3) dopamine receptor; conditions: CHO, 1 uM
D(2) dopamine receptor [28] = target: T2, D(2) dopamine receptor; conditions: CHO, 1 uM; remark: listed apart in the source
Liver microsome [29] = assay: Metabolic stability in rat liver microsomes in absence of NADPH; assay type: ADME

inhibition [1] | inhibition (D(2) dopamine receptor [2]) | Fu (Plasma) | IC50 (D(4) dopamine receptor) | Ki (D(4) dopamine receptor) | inhibition (D(2) dopamine receptor [3]) | inhibition (D(1A) dopamine receptor [4]) | Fu [5] | inhibition (D(3) dopamine receptor [6]) | inhibition (D(1B) dopamine receptor [7]) | SMILES | other results
34% |  |  |  |  |  |  |  |  |  | COc1cc(CN2CCO[C@H](COc3ccccn3)C2)ccc1Cl | 
-3% |  |  |  |  |  |  |  |  |  | COc1cc(CN2CCO[C@H](COc3cccc(F)n3)C2)ccc1Cl | 
 |  | 0.014 | 0.037 µM | 0.0101 µM | < 50% |  | 0.011 |  |  | COc1cc(CN2CCO[C@H](COc3cccc(F)c3)C2)ccc1Cl | 
 | 52% | 0.025 | 0.042 µM | 0.0116 µM | 60% | < 50% | 0.01 | < 50% | < 50% | COc1cc(CN2CCO[C@H](COc3ccccc3)C2)ccc1Cl | 

Second part, the molecule before the results:

SMILES | inhibition [1] | inhibition (D(2) dopamine receptor [2]) | Fu (Plasma) | IC50 (D(4) dopamine receptor) | Ki (D(4) dopamine receptor) | inhibition (D(2) dopamine receptor [3]) | inhibition (D(1A) dopamine receptor [4]) | Fu [5] | inhibition (D(3) dopamine receptor [6]) | inhibition (D(1B) dopamine receptor [7]) | other results
COc1ccc2c(CN3CCO[C@H](COc4ccccc4)C3)c[nH]c2c1 |  | 87% | 0.075 | 0.0195 µM | 0.0054 µM | 82% | < 50% | 0.037 | 70% | < 50% | 
Cn1ncc2cc(CN3CCO[C@H](COc4ccccc4)C3)ccc21 |  |  | 0.074 | 0.17 µM | 0.047 µM |  |  | 0.039 |  |  | concentration at 0.25 h [8]: 37.3 ng/mL; Kp [9]: 2.23; concentration at 0.25 h [10]: 83.1 ng/g
COc1ccc(CN2CCO[C@H](COc3ccccn3)C2)cc1Cl | 37% |  |  |  |  |  |  |  |  |  | 
c1ccc(OC[C@@H]2CN(Cc3ccc4[nH]ccc4c3)CCO2)cc1 |  | 64% | 0.069 | 0.058 µM | 0.0159 µM | 64% | < 50% | 0.035 | < 50% | < 50% | 
COc1ccc(CN2CCO[C@H](COc3ccccn3)C2)cc1 | 57% |  |  |  |  |  |  |  |  |  | 
Clc1ccc2c(CN3CCO[C@H](COc4ccccc4)C3)c[nH]c2c1 |  | 94% | 0.01 | 0.008 µM | 0.0022 µM | 93% | < 50% | 0.006 | 70% | < 50% | concentration at 0.25 h [8]: 74.8 ng/mL; Kp [9]: 3.29; concentration at 0.25 h [10]: 246 ng/g
Fc1ccc(OC[C@@H]2CN(Cc3ccc(Cl)cc3)CCO2)cc1 |  | 83% |  | 0.038 µM | 0.0104 µM | 79% | < 50% |  | 51% | < 50% | 
Clc1ccc(CN2CCO[C@H](CSc3ccccc3)C2)cc1 |  |  | 0.005 | 0.034 µM | 0.0094 µM | < 50% |  | 0.008 |  |  | Ratio Ki (Homo sapiens [11]): > 1000; Ki (D(2) dopamine receptor [12]): > 10 µM; Ratio Ki [13]: > 1000; Ratio Ki (Homo sapiens [14]): > 1000; concentration at 0.25 h [8]: 26.1 ng/mL; Ki (D(1A) dopamine receptor [15]): > 10 µM; Ki (D(2) dopamine receptor [16]): > 10 µM; Ratio Ki (Homo sapiens [17]): > 1000; Ratio Ki (Homo sapiens [18]): > 1000; Kp [9]: 5.03; Ki (D(1B) dopamine receptor [19]): > 10 µM; concentration at 0.25 h [10]: 131 ng/g; Ki (D(3) dopamine receptor [20]): > 10 µM
Fc1ccc2c(CN3CCO[C@H](COc4cccc(Cl)n4)C3)c[nH]c2c1 |  |  | 0.016 | 0.0119 µM | 0.0033 µM | < 50% |  | 0.015 |  |  | Ratio Ki (Homo sapiens [11]): > 1000; Ki (D(2) dopamine receptor [12]): > 10 µM; Ratio Ki [13]: > 1000; inhibition (D(1A) dopamine receptor [21]): < 10%; Ratio Ki (Homo sapiens [14]): > 1000; Ki (D(1A) dopamine receptor [15]): > 10 µM; Drug metabolism (Liver microsome [22]): metabolite_detected; Stability (Liver microsome [23]): Stable; Drug metabolism (Liver microsome [24]): metabolite_detected; inhibition (D(2) dopamine receptor [25]): < 10%; Ki (D(2) dopamine receptor [16]): > 10 µM; Ratio Ki (Homo sapiens [17]): > 1000; Ratio Ki (Homo sapiens [18]): > 1000; Ki (D(1B) dopamine receptor [19]): > 10 µM; inhibition (D(1B) dopamine receptor [26]): < 10%; Ki (D(3) dopamine receptor [20]): > 10 µM; inhibition (D(3) dopamine receptor [27]): < 10%; inhibition (D(2) dopamine receptor [28]): < 10%; Stability (Liver microsome [29]): Stable
